# Where two headings read alike, the source gives them in different places.
# How the values were obtained:
# [1] = cited from earlier work
# [2] = Population PK analysis; assay type: in vivo, human
# How it was run: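 A prior two‑compartment NONMEM model was refined, keeping its interindividual random effects. Covariates were tested on CL/F, Vc/F (age, body weight), Vp/F (body weight) and Ka (sex, fasting, PPI, H2B). Selection used stepwise forward addition (p 0.05) and backward elimination (p 0.005) by likelihood ratio test. Evaluation used nonparametric bootstrap and prediction‑corrected VPC.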
# [3] = previously characterized; cited from earlier work
# [4] = system: OCT2; conditions: read-out: IC50, OCT2; cited from earlier work
# [5] = system: patients with CCA with FGFR2 fusions/re‐arrangements; conditions: for Median PFS: 13.5 mg once daily
# [6] = system: serum phosphate concentration; assay: Exposure-response Emax model of serum phosphate change from baseline; parameters: species or system human; conditions: in vivo
# How it was run: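 Serum phosphate was measured in serum chemistry in 300 pooled monotherapy patients from FIGHT‑101, ‑102 and ‑202. The change from baseline was the mean of C1D8 and C1D15. A three‑parameter Emax nonlinear model related this change to model‑derived AUCss, with baseline serum phosphate as a covariate. Parameters were the maximum change (Emax) and the exposure giving 50% of the maximum increase.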
# [7] = system: MATE1; conditions: read-out: IC50, MATE1; cited from earlier work
# [8] = system: serum creatinine concentration; assay: Exposure-response Emax model of serum creatinine percent change from baseline; assay type: in vivo, human
# How it was run: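 Serum creatinine was measured in routine serum chemistry in 300 pooled monotherapy patients from FIGHT‑101, FIGHT‑102 and FIGHT‑202, using the mean of C1D8 and C1D15. A three‑parameter Emax nonlinear model related percent change from baseline to AUCss. Emax is the maximum change, with a half‑maximal exposure term. For prediction, AUCss was the mean post hoc value at 13.5 mg q.d. and was dose‑scaled for 6, 9 and 20 mg.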
# [9] = previously characterized; cited from earlier work; remark: listed apart in the source
# [10] = Simulated steady-state exposure; conditions: human, plasma, oral, 13.5 mg
# How it was run: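 Each patient's dense steady‑state post hoc concentration‑time profile was simulated from the updated population PK model. Cmax,ss, Cmin,ss and AUCss were then derived by noncompartmental methods, with oral once‑daily dosing of 13.5 mg.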
# [11] = FIGHT-106, healthy participants, 13.5 mg
# [12] = covariate effect, final population PK model
structure (smiles),measurement,setting,value
CCN1C(=O)N(c2c(F)c(OC)cc(OC)c2F)Cc2cnc3[nH]c(CN4CCOCC4)cc3c21 [pemigatinib],Increase in AUC on co-administration of the H2B ranitidine,[1]; [11],3%
same,Reduction in C max on co-administration of the H2B ranitidine,[1]; [11],2%
same,Effect of concomitant PPI esomeprazole on pemigatinib exposure,[1]; FIGHT-106,only a modest effect
same,Reduction in K a with use of PPI,[2]; concomitant PPI vs no PPI,62%
same,Body weight on V c/F,[2]; [12],0.842%
same,Body weight to V p/F,[2]; [12],1.13%
same,H2B antagonist on D1,[2]; [12],−33.4%
same,Male sex on CL/F,[2]; [12],26.2%
same,Male sex on K a,[2]; [12],−58.3%
same,PPI on K a,[2]; [12],−62.0%
same,Phosphate binder on CL/F,[2]; [12],−15.5%
same,"D1 (duration of zero-order drug release), population mean",[2]; final population PK model,0.810 h
same,"K a (absorption rate constant), population mean",[2]; final population PK model,3.67 h⁻¹
same,"CL/F (apparent clearance), population mean","[2]; final population PK model, 467 participants",10.7 L/h
same,Higher CL/F in men compared with women,"[2]; human, in vivo",26.2%
same,Lower K a in men compared with women,"[2]; human, in vivo",58.3%
same,Reduction in D1 with use of H2B,"[2]; human, in vivo",33.4%
same,Vd/F,"[2]; human, plasma, oral",118 L
same,Reduction in CL/F with use of phosphate-binding agents,[2]; users vs nonusers,15.5%
same,Permeability,[3],high permeability
same,IC50,[4],75 nM
same,Model predicted ORR,"[5]; 6 mg, model on mean change from baseline in serum phosphate",29.7%
same,Model predicted ORR,"[5]; 9 mg, model on mean change from baseline in serum phosphate",41.4%
same,Model predicted ORR,"[5]; 13.5 mg, model on AUCss, mean AUCss 2850 h∙nM",45.2%
same,Model predicted ORR,"[5]; 13.5 mg, model on mean change from baseline in serum phosphate",47.1%
same,Model predicted ORR,"[5]; 20 mg, model on mean change from baseline in serum phosphate",46.8%
same,Median PFS,[5]; AUCss first quartile,6.93 months
same,Median PFS,[5]; AUCss fourth quartile,7.03 months
same,Median PFS,[5]; AUCss second quartile,6.93 months
same,Median PFS,[5]; AUCss third quartile,9.20 months
same,Reduction from baseline per 1-mg/dL increase in baseline serum phosphate level,[6],less than or equal to 0.185 mg/dL
same,IC50,[7],1100 nM
same,Estimated percentage change from baseline in serum creatinine concentration,"[8]; 6 mg, dose-scaled mean post hoc AUCss",14.2%
same,Estimated percentage change from baseline in serum creatinine concentration,"[8]; 9 mg, dose-scaled mean post hoc AUCss",18.3%
same,Estimated percentage change from baseline in serum creatinine concentration,"[8]; 13.5 mg q.d., mean post hoc AUCss",22.7%
same,Estimated percentage change from baseline in serum creatinine concentration,"[8]; 20 mg, dose-scaled mean post hoc AUCss",26.9%
same,pH-dependent solubility,[9],poorly soluble at pH > 2
same,AUC,[10],2.85 µM·h
